In brackets after ≈: the same amount, converted by molar mass.
Tests used:
Staphylococcus aureus [1] = experiment: Antibiofilm activity against methicillin-resistant Staphylococcus aureus isolate 2 assessed as biofilm eradication incubated for 24 hrs by CBD assay; format: functional; conditions: for MBC: Staphylococcus aureus, isolate 2, 24 h
Procedure, shortened: (§1)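 Calgary Biofilm Device: pegs inoculated with mid-log culture diluted 1,000-fold in TSB + 0.5% glucose, 24 h 37 °C; washed pegs challenged with 2-fold dilutions 24 h 37 °C; pegs moved to fresh TSBG 24 h; MBEC = lowest concentration leaving no turbidity; 2–6 independent experiments.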

[2] = test system: Staphylococcus epidermidis; experiment: Antibacterial activity against Staphylococcus epidermidis ATCC 12228 incubated for 16 to 18 hrs by broth microdilution method; format: functional
Staphylococcus aureus [3] = experiment: Antibacterial activity against methicillin-resistant Staphylococcus aureus BAA-44 incubated for 16 to 18 hrs by broth microdilution method; format: functional
Enterococcus faecium [4] = experiment: Antibacterial activity against vancomycin-resistant Enterococcus faecium ATCC 700221 incubated for 16 to 18 hrs by broth microdilution method; format: functional
[5] = Induction of hemolysis in human RBC at 200 uM incubated for 1 hr; format: cell-based, Erythrocyte; conditions: red blood cells, read-out: Activity
Procedure, shortened: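 Human RBCs (EDTA), washed three times in Tris-buffered saline pH 7.2; 2% hRBC with compound at final 200 µM, 1 h 37 °C; supernatant OD405; % hemolysis relative to DMSO (0%) and Triton X (100%).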

[6] = test system: Staphylococcus epidermidis; experiment: Antibacterial activity against methicillin-resistant Staphylococcus epidermidis ATCC 35984 assessed as biofilm eradication incubated for 24 hrs by CBD assay; format: functional; conditions: for MBC: Staphylococcus epidermidis, ATCC 35984, 24 h; procedure, shortened: as §1
Staphylococcus aureus [7] = experiment: Antibiofilm activity against methicillin-resistant Staphylococcus aureus BAA-1707 assessed as biofilm eradication incubated for 24 hrs by CBD assay; format: functional; conditions: for MBC: Staphylococcus aureus, BAA-1707, 24 h; procedure, shortened: as §1
Staphylococcus aureus [8] = experiment: Antibacterial activity against methicillin-resistant Staphylococcus aureus BAA-1707 incubated for 16 to 18 hrs by broth microdilution method; format: functional
[9] = test system: Staphylococcus epidermidis; experiment: Antibacterial activity against methicillin-resistant Staphylococcus epidermidis ATCC 35984 incubated for 16 to 18 hrs by broth microdilution method; format: functional
Staphylococcus aureus [10] = experiment: Antibacterial activity against methicillin-resistant Staphylococcus aureus clinical isolate 2 incubated for 16 hrs by broth microdilution method in presence of Cu2+; format: functional; conditions: isolate 2, 16 h
Staphylococcus aureus [11] = experiment: Antibacterial activity against methicillin-resistant Staphylococcus aureus clinical isolate 2 incubated for 16 hrs by broth microdilution method in presence of Fe2+; format: functional; conditions: isolate 2, 16 h
Staphylococcus aureus [12] = experiment: Antibacterial activity against methicillin-resistant Staphylococcus aureus clinical isolate 2 incubated for 16 hrs by broth microdilution method; format: functional; conditions: isolate 2, 16 h
Staphylococcus aureus [13] = experiment: Antibacterial activity against methicillin-resistant Staphylococcus aureus clinical isolate 2 incubated for 16 to 18 hrs by broth microdilution method; format: functional
HeLa = experiment: Cytotoxicity against human HeLa cells after 24 hrs by LDH release assay; format: cell-based
Procedure, shortened: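 HeLa in DMEM + 10% FBS, 37 °C 5% CO2, at 70–80% confluence treated with 25, 50, 100 µM for 24 h; DMSO vehicle; Triton X-100 2% v/v max-LDH control, medium-only negative; supernatant with LDH reaction mix 30 min room temperature, stopped, absorbance 490 nm.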

Enterococcus faecium [14] = experiment: Antibiofilm activity against […]-resistant Enterococcus faecium ATCC 700221 assessed as biofilm eradication incubated for 24 hrs by CBD assay; format: functional; conditions: for MBC: Enterococcus faecium, ATCC 700221, 24 h; procedure, shortened: as §1
[15] = test system: Mycobacterium tuberculosis; experiment: Antibacterial activity against Mycobacterium tuberculosis H37Ra ATCC 25177 after 7 days by two-fold serial dilution method; format: functional; conditions: H37Ra ATCC 25177, 168 h

SMILES | MBEC (Staphylococcus aureus [1]) | MBC (Staphylococcus aureus [1]) | MIC [2] | MIC (Staphylococcus aureus [3]) | MIC (Enterococcus faecium [4]) | hemolysis at 1 h, 200 µM [5] | MBEC [6] | MBC [6] | MBEC (Staphylococcus aureus [7]) | MBC (Staphylococcus aureus [7]) | MIC (Staphylococcus aureus [8]) | MIC [9] | MIC (Staphylococcus aureus [10]) | MIC (Staphylococcus aureus [11]) | MIC (Staphylococcus aureus [12]) | MIC (Staphylococcus aureus [13]) | IC50 (HeLa) | MBEC (Enterococcus faecium [14]) | MBC (Enterococcus faecium [14]) | MIC [15]
Cc1nc2c(Br)cc(Br)c(O)c2nc1C | 1500 µM | 125 µM (≈ 41.5 µg/mL) | 12.5 µM (≈ 4.15 µg/mL) | 6.25 µM (≈ 2.07 µg/mL) | 25 µM (≈ 8.3 µg/mL) | ≤ 1% |  |  |  |  |  |  |  |  |  |  |  |  |  | 
O=C(O)CN(CCN(CC(=O)O)CC(=O)O)CC(=O)O [EDETIC ACID] | >2000 µM | 2000 µM (≈ 584 µg/mL) |  |  |  | 3% | >2000 µM | 1000 µM (≈ 292 µg/mL) |  |  |  |  |  |  |  |  |  |  |  | 
CCCCCCCCCC(=O)N[C@@H](Cc1c[nH]c2ccccc12)C(=O)N[C@@H](CC(N)=O)C(=O)N[C@@H](CC(=O)O)C(=O)N[C@@H]1C(=O)NCC(=O)N[C@@H](CCCN)C(=O)N[C@@H](CC(=O)O)C(=O)N[C@H](C)C(=O)N[C@@H](CC(=O)O)C(=O)NCC(=O)N[C@H](CO)C(=O)N[C@@H]([C@H](C)CC(=O)O)C(=O)N[C@@H](CC(=O)c2ccccc2N)C(=O)O[C@@H]1C [DAPTOMYCIN] | >2000 µM | 62.5 µM (≈ 101 µg/mL) | 6.25 µM (≈ 10.1 µg/mL) | 18.8 µM (≈ 30.5 µg/mL) |  |  |  |  | >2000 µM | 125 µM (≈ 203 µg/mL) | 3.13 µM (≈ 5.07 µg/mL) | 12.5 µM (≈ 20.3 µg/mL) | 12.5 µM | 6.25 µM | 6.25 µM (≈ 10.1 µg/mL) |  |  |  |  | 
Oc1c(Cl)cc(I)c2nc3ccccc3nc12 | 125 µM | 15.6 µM (≈ 5.56 µg/mL) | 1.56 µM (≈ 0.556 µg/mL) | 1.56 µM (≈ 0.556 µg/mL) | 6.25 µM (≈ 2.23 µg/mL) | 5.1% |  |  |  |  | 1.56 µM (≈ 0.556 µg/mL) | 1.56 µM (≈ 0.556 µg/mL) |  |  |  | 1.56 µM (≈ 0.556 µg/mL) | > 100 µM |  |  | 
CCCCc1cc(Br)c(O)c2nc3ccccc3nc12 | 188 µM | 46.9 µM (≈ 15.5 µg/mL) |  |  | 0.78 µM (≈ 0.258 µg/mL) | 11.5% | 23.5 µM | 11.7 µM (≈ 3.88 µg/mL) | 62.5 µM | 46.9 µM (≈ 15.5 µg/mL) |  |  |  |  |  | 3.13 µM (≈ 1.04 µg/mL) |  | 2 µM | 2 µM (≈ 0.662 µg/mL) | 
Oc1c(I)cc(I)c2nc3ccccc3nc12 | 93.8 µM | 31.3 µM (≈ 14 µg/mL) | 1.56 µM (≈ 0.699 µg/mL) | 3.13 µM (≈ 1.4 µg/mL) | 6.25 µM (≈ 2.8 µg/mL) | ≤ 1% | 23.5 µM | 31.3 µM (≈ 14 µg/mL) |  |  | 3.13 µM (≈ 1.4 µg/mL) | 1.17 µM (≈ 0.524 µg/mL) |  |  |  | 3.13 µM (≈ 1.4 µg/mL) | > 100 µM | 15.6 µM | 23.5 µM (≈ 10.5 µg/mL) | 
CC(=O)N[C@@H](CS)C(=O)O [ACETYLCYSTEINE] | >2000 µM | > 2000 µM |  |  |  |  | >2000 µM | > 2000 µM |  |  |  |  |  |  |  |  |  | >2000 µM | > 2000 µM | 
Oc1c(Br)cc(Br)c2nccnc12 | >2000 µM | 1500 µM (≈ 456 µg/mL) | 18.8 µM (≈ 5.71 µg/mL) | 12.5 µM (≈ 3.8 µg/mL) | 100 µM (≈ 30.4 µg/mL) | 1.8% |  |  |  |  | 6.25 µM (≈ 1.9 µg/mL) | 18.8 µM (≈ 5.71 µg/mL) |  |  |  | 25 µM (≈ 7.6 µg/mL) | > 100 µM |  |  | 
Cc1nc2c(I)cc(I)c(O)c2nc1C |  | 93.8 µM (≈ 40 µg/mL) | 2.35 µM (≈ 1 µg/mL) |  | 6.25 µM (≈ 2.66 µg/mL) | 1.2% | 125 µM | 23.5 µM (≈ 10 µg/mL) |  |  |  |  |  |  | 1.17 µM (≈ 0.498 µg/mL) |  | > 100 µM |  |  | > 50 µM
NC(=O)c1cnccn1 [PYRAZINAMIDE] | >2000 µM | > 2000 µM |  |  |  |  |  |  |  |  |  |  |  |  |  |  |  |  |  | 
CCCCCCCCCC(=O)N[C@@H](Cc1c[nH]c2ccccc12)C(=O)N[C@H](CC(N)=O)C(=O)N[C@@H](CC(=O)O)C(=O)N[C@@H]1C(=O)NCC(=O)N[C@@H](CCCN)C(=O)N[C@@H](CC(=O)O)C(=O)N[C@H](C)C(=O)N[C@@H](CC(=O)O)C(=O)NCC(=O)N[C@H](CO)C(=O)N[C@@H]([C@H](C)CC(=O)O)C(=O)N[C@@H](CC(=O)c2ccccc2N)C(=O)O[C@@H]1C [DAPTOMYCIN] |  |  |  |  |  | 1.7% |  |  |  |  |  |  |  |  |  |  |  |  |  | 
Oc1c(Cl)cc(Br)c2nc3ccccc3nc12 | >1000 µM | 62.5 µM (≈ 19.3 µg/mL) | 3.13 µM (≈ 0.969 µg/mL) | 3.13 µM (≈ 0.969 µg/mL) | 6.25 µM (≈ 1.93 µg/mL) | ≤ 1% | 375 µM | 31.3 µM (≈ 9.69 µg/mL) |  |  |  | 1.56 µM (≈ 0.483 µg/mL) |  |  |  |  | > 100 µM | 11.7 µM | 11.7 µM (≈ 3.62 µg/mL) | 
C=CCc1cc(Br)c2nc3ccccc3nc2c1O |  |  | > 100 µM |  | > 100 µM |  |  |  |  |  |  |  |  |  |  | > 100 µM |  |  |  | 
C=CCc1cc(Br)c2nc3cc(Br)c(Br)cc3nc2c1O |  |  | > 100 µM |  | > 100 µM |  |  |  |  |  |  |  |  |  |  | > 100 µM |  |  |  | 
